Source: ChEMBL document CHEMBL1145281, “Potent bombesin-like peptides for GRP-receptor targeting of tumors with 99mTc: a preclinical study” (J Med Chem, 2005)

Assays:
[1] = target: T1, Bombesin receptor subtype-3 (Homo sapiens, UniProt P32247); experiment: Inhibition of bombesin subtype 3 receptor expressed in human lung carcinoids
T1 sequence (P32247 whole entry): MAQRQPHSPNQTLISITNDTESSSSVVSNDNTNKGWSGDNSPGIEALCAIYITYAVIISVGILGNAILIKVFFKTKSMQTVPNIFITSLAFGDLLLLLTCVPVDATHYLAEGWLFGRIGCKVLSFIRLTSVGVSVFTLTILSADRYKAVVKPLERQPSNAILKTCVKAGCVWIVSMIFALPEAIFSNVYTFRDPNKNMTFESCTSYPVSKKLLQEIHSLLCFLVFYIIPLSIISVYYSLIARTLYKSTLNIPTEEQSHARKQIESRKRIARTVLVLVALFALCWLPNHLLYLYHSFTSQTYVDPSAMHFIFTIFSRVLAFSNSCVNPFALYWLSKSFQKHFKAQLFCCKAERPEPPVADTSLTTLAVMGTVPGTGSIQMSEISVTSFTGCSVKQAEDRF

[2] = target: T2, Gastrin-releasing peptide receptor (Homo sapiens, UniProt P30550); experiment: Inhibition of gastrin releasing peptide receptor expressed in human prostate cancer cells; type: cell-based, Cancer cell lines
T2 sequence (P30550 whole entry): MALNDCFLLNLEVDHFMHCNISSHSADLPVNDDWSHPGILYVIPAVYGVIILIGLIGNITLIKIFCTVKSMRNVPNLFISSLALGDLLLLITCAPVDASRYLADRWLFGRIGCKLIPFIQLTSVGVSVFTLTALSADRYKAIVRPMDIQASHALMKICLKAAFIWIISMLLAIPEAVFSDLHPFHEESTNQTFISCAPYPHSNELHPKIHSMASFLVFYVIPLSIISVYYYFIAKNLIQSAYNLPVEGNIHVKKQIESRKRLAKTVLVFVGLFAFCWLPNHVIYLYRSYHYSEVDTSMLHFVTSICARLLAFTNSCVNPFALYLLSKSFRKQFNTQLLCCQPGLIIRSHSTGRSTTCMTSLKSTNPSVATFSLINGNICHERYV

[3] = target: T2, Gastrin-releasing peptide receptor; experiment: Displacement of [125 I-Tyr4]BB from human gastrin releasing peptide receptor expressed in PC-3 cell membranes
PC-3 = experiment: Equilibrium constant of compound for binding to the active sites in human PC-3 cell membranes; type: functional
Method in brief: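 Saturation binding of 99mTc/99gTc-labelled peptides in PC-3 membrane homogenates (50 μg protein), 0.06–12 nM total peptide, two triplicate sets for total and nonspecific binding. HEPES pH 7.6 buffer with 1% BSA, 5.5 mM MgCl2, 35 μM bacitracin. 1 h at 37 °C. Nonspecific binding defined with [Tyr4]BB. Kd from Scatchard analysis.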

SMILES | IC50 [1] | IC50 [2] | IC50 [3] | Kd (PC-3)
CSCC[C@H](NC(=O)[C@H](CC(C)C)NC(=O)[C@H](Cc1c[nH]cn1)NC(=O)CNC(=O)[C@@H](NC(=O)[C@H](C)NC(=O)[C@H](Cc1c[nH]c2ccccc12)NC(=O)[C@H](CCC(N)=O)NC(=O)COCC(=O)Nc1ccc(CC(CNCCN)CNCCN)cc1)C(C)C)C(N)=O | 37 nM | 0.65 nM | 0.08 nM | 0.07 nM
CCCC[C@H](NC(=O)[C@H](CC(C)C)NC(=O)[C@H](Cc1c[nH]cn1)NC(=O)CNC(=O)[C@@H](NC(=O)[C@H](C)NC(=O)[C@H](Cc1c[nH]c2ccccc12)NC(=O)[C@H](CCC(N)=O)NC(=O)[C@H](CC(N)=O)NC(=O)CNC(=O)[C@H](Cc1ccc(O)cc1)NC(=O)[C@H](CCCN=C(N)N)NC(=O)[C@H](CCC(N)=O)NC(=O)[C@@H]1CCCN1C(=O)C(CNCCN)CNCCN)C(C)C)C(N)=O | > 100 nM | 1.94 nM | 0.15 nM | –
CCCC[C@H](NC(=O)[C@H](CC(C)C)NC(=O)[C@H](Cc1c[nH]cn1)NC(=O)CNC(=O)[C@@H](NC(=O)[C@H](C)NC(=O)[C@H](Cc1c[nH]c2ccccc12)NC(=O)[C@H](CCC(N)=O)NC(=O)COCC(=O)Nc1ccc(CC(CNCCN)CNCCN)cc1)C(C)C)C(N)=O | > 100 nM | 1.3 nM | 0.6 nM | 0.14 nM
